Laboratory results published in ChEMBL document CHEMBL5108061, “Lectin-Targeted Prodrugs Activated by Pseudomonas aeruginosa for Self-Destructive Antibiotic Release” (J Med Chem, 2022).
Converted amounts (≈) assume the structure as drawn.

How the values were obtained:
Pseudomonas aeruginosa [1] = test: Antibacterial activity against Pseudomonas aeruginosa PA14 assessed inhibition of bacterial growth incubated for 18 to 20 hrs by broth microdilution method; assay type: functional; settings: time 18-20 hrs
Method in brief: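 Broth microdilution per EUCAST in Müller-Hinton broth II, no matrix preincubation. […] Inoculum from overnight LB-agar colonies adjusted to OD600 0.08–0.13, diluted 1:100, final 5 × 10^5 cfu/mL.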

Elastase [2] = target: T1, Elastase (Pseudomonas aeruginosa (strain ATCC 15692 / PAO1 / 1C / PRS 101 / LMG12228), UniProt P14756); test: Prodrug activation assessed as LasB- mediated drug release in Pseudomonas aeruginosa PA14 cell supernatant and measured after 24 hrs by HPLC-MS analysis
Pseudomonas aeruginosa [3] = test: Antibacterial activity against Pseudomonas aeruginosa PA14 assessed inhibition of bacterial growth preincubated for 10 mins in matrix containing human blood plasma spiked with Pseudomonas aeruginosa cell culture supernatant in PBS buffer followed by overnight grown bacterial culture addition incubated for 18 to 20 hrs by broth microdilution method; assay type: functional
Method in brief: (§1)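 Prodrug serial dilutions in PBS/20% DMSO (1 mM to 1.9 μM) were diluted about 1:20 into matrix. Matrices: plasma 5 mL + PA14 LB-culture sterile filtrate 1 mL + PBS 4 mL; filtrate 1 mL + PBS 9 mL; PBS alone; plasma 5 mL + LB 1 mL + PBS 4 mL. Preincubation was 3 h at 37 °C, or <10 min at room temperature.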

Elastase [4] = target: T1, Elastase; test: Prodrug activation assessed as LasB-mediated drug release in Pseudomonas aeruginosa PA14 cell supernatant in presence of human blood plasma and measured for 3 hrs by HPLC-MS analysis; assay type: cell-free
Pseudomonas aeruginosa [5] = test: Antibacterial activity against Pseudomonas aeruginosa PA14 assessed inhibition of bacterial growth preincubated for 3 hrs in matrix containing 50% human blood plasma and 10% Pseudomonas aeruginosa cell culture supernatant in PBS followed by overnight grown bacterial culture addition incubated for 18 to 20 hrs by broth microdilution method; assay type: functional; settings: time 21-23 hrs; method in brief: as §1
Pseudomonas aeruginosa [6] = test: Antibacterial activity against Pseudomonas aeruginosa PA14 assessed inhibition of bacterial growth preincubated for 10 mins in PBS buffer followed by overnight grown bacterial culture addition incubated for 18 to 20 hrs by broth microdilution method; assay type: functional; method in brief: as §1
[7] = Stability of compound in human blood plasma spiked with Pseudomonas aeruginosa PA14 matrix assessed as hydrolysis of prodrug and measured upto 3 hrs by HPLC-MS/MS analysis; assay type: ADME, cell-free
Pseudomonas aeruginosa [8] = test: Antibacterial activity against Pseudomonas aeruginosa PA14 assessed inhibition of bacterial growth preincubated for 3 hrs in PBS buffer followed by overnight grown bacterial culture addition incubated for 18 to 20 hrs by broth microdilution method; assay type: functional; settings: time 21-23 hrs; method in brief: as §1
Pseudomonas aeruginosa [9] = test: Antibacterial activity against Pseudomonas aeruginosa PA14 assessed inhibition of bacterial growth preincubated for 3 hrs in matrix containing human blood plasma spiked with Pseudomonas aeruginosa cell culture supernatant in PBS buffer followed by overnight grown bacterial culture addition incubated for 18 to 20 hrs by broth microdilution method; assay type: functional; method in brief: as §1
Pseudomonas aeruginosa [10] = test: Antibacterial activity against Pseudomonas aeruginosa PA14 assessed inhibition of bacterial growth preincubated for 3 hrs in matrix containing human blood plasma spiked with fresh LB medium in PBS followed by overnight grown bacterial culture addition incubated for 18 to 20 hrs by broth microdilution method; assay type: functional; settings: time 21-23 hrs; method in brief: as §1
Pseudomonas aeruginosa [11] = test: Antibacterial activity against Pseudomonas aeruginosa PA14 assessed inhibition of bacterial growth preincubated for 3 hrs in matrix containing Pseudomonas aeruginosa cell culture supernatant in PBS buffer followed by overnight grown bacterial culture addition incubated for 18 to 20 hrs by broth microdilution method; assay type: functional; settings: time 21-23 hrs; method in brief: as §1
[12] = target: T2, PA-I galactophilic lectin (Pseudomonas aeruginosa (strain ATCC 15692 / PAO1 / 1C / PRS 101 / LMG12228), UniProt Q05097); test: Competitive binding affinity to recombinant Pseudomonas aeruginosa LecA expressed in Escherichia coli BL21(DE3) incubated for 30 to 60 mins by fluorescent polarization assay
T2 sequence (Q05097 whole entry): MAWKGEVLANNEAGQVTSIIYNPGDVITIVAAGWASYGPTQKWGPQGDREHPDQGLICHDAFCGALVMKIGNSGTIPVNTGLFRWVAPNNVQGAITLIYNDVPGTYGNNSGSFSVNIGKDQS
Method in brief: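 Recombinant LecA (E. coli BL21(DE3), galactosyl-sepharose purified) at 40 μM with 20 nM fluorescein-galactoside reporter in TBS/Ca pH 7.4; compounds serially diluted with 30% DMSO co-solvent, technical triplicates; 30–60 min at 22 °C; fluorescence polarization (ex 485/em 535); four-parameter fit with plateaus fixed by pNP-β-D-Gal control; ≥3 independent experiments.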

Pseudomonas aeruginosa [13] = test: Antibacterial activity against Pseudomonas aeruginosa PA14 assessed inhibition of bacterial growth preincubated for 10 mins in matrix containing human blood plasma spiked with fresh LB medium in PBS followed by overnight grown bacterial culture addition incubated for 18 to 20 hrs by broth microdilution method; assay type: functional; method in brief: as §1
[14] = Stability in human plasma assessed as half life at 1 uM and measured upto 240 mins by HPLC-MS/MS analysis; assay type: ADME, cell-free; settings: 4 h
Method in brief: (§2)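 Compound at 1 μM final in prewarmed mouse or human plasma (pH 7.4), 37 °C, sampled at 0–240 min; extracted with acetonitrile containing caffeine internal standard; HPLC-MS/MS, peak area normalized to internal standard and time 0; procaine and procainamide controls; ≥3 independent repeats.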

[15] = Stability in mouse plasma assessed as half life at 1 uM and measured upto 240 mins by HPLC-MS/MS analysis; assay type: ADME, cell-free; settings: 4 h; method in brief: as §2
[16] = Protein binding in human plasma at 1 uM incubated for incubated for 2 hrs by HPLC-MS/MS analysis; assay type: ADME, cell-free
Method in brief: (§3)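 Rapid equilibrium dialysis; compound at 1 μM final in pooled CD-1 mouse plasma or pooled mixed-gender human plasma, dialysed against buffer; naproxen as high-binding control.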

[17] = Protein binding in CD-1 mouse plasma at 1 uM incubated for incubated for 2 hrs by HPLC-MS/MS analysis; assay type: ADME, cell-free; method in brief: as §3
A549 = test: Cytotoxicity against human A549 cells assessed as reduction in cell viability incubated for 24 hrs by MTT assay
[18] = target: Fucose-binding lectin PA-IIL (Pseudomonas aeruginosa (strain ATCC 15692 / DSM 22644 / CIP 104116 / JCM14847 / LMG 12228 / 1C / PRS 101 / PAO1), UniProt Q9HYN5); test: Competitive binding affinity to recombinant Pseudomonas aeruginosa PAO1 LecB expressed in Escherichia coli BL21(DE3) incubated for 4 to 8 hrs by fluorescent polarization assay
[19] = Drug uptake in human A549 cells assessed as intracellular accumulation at 10 ug/ml incubated for 15 to 60 mins by HPLC-MS/MS analysis; assay type: ADME, cell-based; settings: time 15-60 min, dose 10 µg/ml
Method in brief: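 A549 cells grown to 95% confluence in DMEM/10% FCS, exposed to 10 μg/mL compound for 15, 30 and 60 min at 37 °C; washed twice with PBS, lysed in MeOH; medium, washes and extracts extracted with MeOH containing caffeine internal standard and quantified by HPLC-MS/MS against calibration/QC samples; technical duplicates, two biological replicates.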

T1 sequence (P14756 whole entry): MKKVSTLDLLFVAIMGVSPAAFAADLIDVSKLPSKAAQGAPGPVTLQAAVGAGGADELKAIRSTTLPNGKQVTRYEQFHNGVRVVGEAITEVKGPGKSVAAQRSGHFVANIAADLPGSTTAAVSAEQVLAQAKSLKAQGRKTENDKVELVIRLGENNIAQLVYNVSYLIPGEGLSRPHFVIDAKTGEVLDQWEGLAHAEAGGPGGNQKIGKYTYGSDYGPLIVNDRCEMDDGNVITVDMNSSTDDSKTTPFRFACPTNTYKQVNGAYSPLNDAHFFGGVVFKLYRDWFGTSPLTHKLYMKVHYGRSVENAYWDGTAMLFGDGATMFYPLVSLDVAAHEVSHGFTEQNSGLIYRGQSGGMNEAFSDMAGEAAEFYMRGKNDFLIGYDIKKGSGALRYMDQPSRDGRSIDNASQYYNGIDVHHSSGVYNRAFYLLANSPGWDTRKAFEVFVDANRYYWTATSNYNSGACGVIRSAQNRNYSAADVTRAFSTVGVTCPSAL
Fucose-binding lectin PA-IIL, sequence (Q9HYN5 whole entry): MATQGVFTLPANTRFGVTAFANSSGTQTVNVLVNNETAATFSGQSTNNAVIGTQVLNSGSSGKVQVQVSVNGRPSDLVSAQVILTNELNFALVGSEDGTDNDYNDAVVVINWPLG

SMILES | MIC (Pseudomonas aeruginosa [1]) [µM] | Drug metabolism (Elastase [2]) | MIC (Pseudomonas aeruginosa [3]) [µM] | Drug metabolism (Elastase [4]) | MIC (Pseudomonas aeruginosa [5]) [µM] | MIC (Pseudomonas aeruginosa [6]) [µM] | Stability [7] | MIC (Pseudomonas aeruginosa [8]) [µM] | MIC (Pseudomonas aeruginosa [9]) [µM] | MIC (Pseudomonas aeruginosa [10]) [µM] | MIC (Pseudomonas aeruginosa [11]) [µM] | IC50 [12] [µM] | MIC (Pseudomonas aeruginosa [13]) [µM] | t1/2 [14] [h] | t1/2 [15] [h] | PPB [16] [%] | PPB [17] [%] | IC50 (A549) [µM] | IC50 [18] [µM] | Drug uptake [19] [ng/mL]
NC[C@@H]1CCN(c2cc3c(cc2F)c(=O)c(C(=O)O)cn3C2CC2)C1 | 0.29 (≈ 0.1 µg/mL) |  |  |  |  |  |  |  |  |  |  |  |  |  |  |  |  |  |  | 
CC(C)C[C@H](N)C(=O)N[C@@H](C)C(=O)N[C@H]1CCN(c2cc3c(cc2F)c(=O)c(C(=O)O)cn3C2CC2)C1 | 58 (≈ 29.9 µg/mL) | Metabolite_Notdetected |  |  |  |  |  |  |  |  |  |  |  |  |  |  |  |  |  | 
CC(C)C[C@H](NC(=O)CNC(=O)[C@H](C)NC(=O)c1ccc(S[C@@H]2O[C@H](CO)[C@H](O)[C@H](O)[C@H]2O)cc1)C(=O)N[C@@H](C)C(=O)N1CCN(c2cc3c(cc2F)c(=O)c(C(=O)O)cn3C2CC2)CC1 |  |  | ≥ 25 | Metabolite_Notdetected | ≥ 25 | > 25 | Stable | > 25 | ≥ 25 | ≥ 25 | ≥ 25 | 31.7 | > 25 |  |  |  |  |  |  | 
O=[N+]([O-])c1ccc(O[C@@H]2O[C@H](CO)[C@H](O)[C@H](O)[C@H]2O)cc1 |  |  |  |  |  |  |  |  |  |  |  | 61.9 |  |  |  |  |  |  |  | 
CC(C)C[C@H](NC(=O)CNC(=O)[C@H](C)NC(=O)c1ccc(S[C@@H]2O[C@H](CO)[C@H](O)[C@H](O)[C@H]2O)cc1)C(=O)N[C@@H](C)C(=O)N[C@H]1CCN(c2cc3c(cc2F)c(=O)c(C(=O)O)cn3C2CC2)C1 |  |  | 0.195 (≈ 0.184 µg/mL) | Metabolite_Detected | 0.1 (≈ 0.0942 µg/mL) | > 25 | Stable | > 25 | 0.78 (≈ 0.735 µg/mL) | 0.78 (≈ 0.735 µg/mL) | 0.195 (≈ 0.184 µg/mL) | 29.8 | ≥ 25 | > 4 | > 4 | 97.2 | 74 | 21.7 |  | 
O=C(O)c1cn(C2CC2)c2cc(N3CCNCC3)c(F)cc2c1=O [CIPROFLOXACIN] | 0.125 (≈ 0.0414 µg/mL) |  | 0.25 (≈ 0.0828 µg/mL) |  | 0.156 (≈ 0.0517 µg/mL) | 0.125 (≈ 0.0414 µg/mL) |  | 0.125 (≈ 0.0414 µg/mL) |  | 0.156 (≈ 0.0517 µg/mL) |  |  | 0.156 (≈ 0.0517 µg/mL) |  |  |  |  |  |  | 
CC(C)C[C@H](N)C(=O)N[C@@H](C)C(=O)NC[C@H]1CCN(c2cc3c(cc2F)c(=O)c(C(=O)O)cn3C2CC2)C1 | 28 (≈ 14.8 µg/mL) |  |  |  |  |  |  |  |  |  |  |  |  |  |  |  |  |  |  | 
CC(C)C[C@H](NC(=O)CNC(=O)[C@H](C)NC(=O)c1ccc(S(=O)(=O)NC[C@H]2O[C@@H](C)[C@@H](O)[C@@H](O)[C@@H]2O)cc1)C(=O)N[C@@H](C)C(=O)NC[C@@H]1CCN(c2cc3c(cc2F)c(=O)c(C(=O)O)cn3C2CC2)C1 |  |  | 3.13 (≈ 3.13 µg/mL) | Metabolite_Detected | 1.56 (≈ 1.56 µg/mL) | > 25 | Stable | > 25 | 3.13 (≈ 3.13 µg/mL) | 12.5 (≈ 12.5 µg/mL) | 1.56 (≈ 1.56 µg/mL) |  | ≥ 25 |  |  |  |  |  | 4.29 | 
CC(C)C[C@H](NC(=O)CNC(=O)[C@H](C)NC(=O)c1ccc(S(=O)(=O)NC[C@H]2O[C@@H](C)[C@@H](O)[C@@H](O)[C@@H]2O)cc1)C(=O)N[C@@H](C)C(=O)N1CCN(c2cc3c(cc2F)c(=O)c(C(=O)O)cn3C2CC2)CC1 |  |  | ≥ 25 | Metabolite_Notdetected | ≥ 25 | > 25 | Stable | > 25 | ≥ 25 | ≥ 25 | ≥ 25 |  | ≥ 25 |  |  |  |  |  | 4.63 | 
CC(C)C[C@H](NC(=O)CNC(=O)[C@H](C)NC(=O)c1ccc(S(=O)(=O)NC[C@H]2O[C@@H](C)[C@@H](O)[C@@H](O)[C@@H]2O)cc1)C(=O)N[C@@H](C)C(=O)N[C@H]1CCN(c2cc3c(cc2F)c(=O)c(C(=O)O)cn3C2CC2)C1 |  |  | 0.78 (≈ 0.77 µg/mL) | Metabolite_Detected | 0.1 (≈ 0.0987 µg/mL) | > 25 | Stable | > 25 | 1.56 (≈ 1.54 µg/mL) | 0.78 (≈ 0.77 µg/mL) | 0.39 (≈ 0.385 µg/mL) |  | ≥ 25 | 2.25 | 1.23 | 51.1 | 30.1 | > 50 | 3.59 | 55
CC(C)C[C@H](NC(=O)CNC(=O)[C@H](C)NC(=O)c1ccc(S[C@@H]2O[C@H](CO)[C@H](O)[C@H](O)[C@H]2O)cc1)C(=O)N[C@@H](C)C(=O)NC[C@@H]1CCN(c2cc3c(cc2F)c(=O)c(C(=O)O)cn3C2CC2)C1 |  |  | 3.13 (≈ 2.99 µg/mL) | Metabolite_Detected | 1.56 (≈ 1.49 µg/mL) | > 25 | Stable | > 25 | 1.56 (≈ 1.49 µg/mL) | 12.5 (≈ 12 µg/mL) | 1.56 (≈ 1.49 µg/mL) | 28 | > 25 |  |  |  |  |  |  | 
